# According to PubChem BioAssay:
# Activity calls are given as the source filed them.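 Rule for the calls: active = viability at or below 30% in both replicate assays; inconclusive = viability at or below 30% in just one of the two assays; inactive = the rest.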
# Test: HUVEC growth inhibition – cell-based, human, primary screen (AID 575);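 note: 100% = median of untreated cell wells with 0.1% DMSO on each plate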
# Details: HUVEC proliferation, CellTiter-Glo luminescence, 72 h; at 10 µM; active compounds read low
# Summary of the method: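 Test system: primary human umbilical vein endothelial cells; medium: endothelial basal medium with 2% FBS plus growth supplements; dosing: 10 µM compound only; times: 72 h treatment at 37 °C; signal: CTG luminescence; read-out: % viability relative to median vehicle-well signal on each plate; control set: vehicle and MePR control wells; plate: 384-well, collagen-coated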
row,SMILES,viability
1,Cc1ccc2c(c1C)NC(C(=O)O)C1CC=CC21 (configuration not stated),98.1% (inactive)
2,Cc1cc(C)cc(OCC(=O)NC2=NCCS2)c1,87.5% (inactive)
3,COc1cccc(NS(=O)(=O)c2ccc3[nH]cc(C(=O)NC4CC4)c(=O)c3c2)c1,70.3% (inactive)
4,COc1ccc(OC)c(NC(=O)C2C3CC4OC(=O)C2C4C3)c1 (configuration not stated),102% (inactive)
5,CN(C)C(=O)COc1ccc2cc(-c3ccccc3)c(=O)oc2c1,98.1% (inactive)
6,CC1CN(CC(O)COc2ccccc2C(C)(C)C)CC(C)O1 (configuration not stated),114% (inactive)
7,CN(C)CCCN1c2ccccc2CCc2ccc(Cl)cc21,5.55% (active)
8,COc1ccc(NC(=O)c2oc3ccccc3c2NC(=O)c2ccco2)cc1,88.8% (inactive)
9,CC1(C)SC2[C@H](NC(=O)C(NC(=O)N3CCNC3=O)c3ccccc3)C(=O)N2C1C(=O)O (some centres not stated),80.2% (inactive)
10,CC(=O)OC1CSc2nc3ccccc3n2C1 (configuration not stated),111% (inactive)
11,O=S(=O)(NCC1CCCO1)c1ccc2c(c1)OCCO2 (configuration not stated),98% (inactive)
12,O=c1c2ccccc2c(/C=N/n2cnnc2)c(O)n1-c1ccccc1,103% (inactive)
13,COc1ccc(C2=CC(=O)OC3(CCCCC3)O2)cc1,93.2% (inactive)
14,CCCC1(C(=O)OC)NC(c2cc(OC)c(OC)c(OC)c2)C2C(=O)N(CC)C(=O)C21 (configuration not stated),98.3% (inactive)
15,C#CCN(C)Cc1ccccc1,94.3% (inactive)
16,CCOC(=O)CSc1nc2sc(C)c(C)c2c(=O)[nH]1,101% (inactive)
17,c1coc(CN(Cc2cccs2)Cc2nnnn2C2CCCCC2)c1,83.2% (inactive)
